Measured values as given in ChEMBL document CHEMBL3227938, “Quantitative structure-activity relationships for biguanides, carbamimidates, and bisbiguanides as inhibitors of Streptococcus mutans No. 6715” (J Med Chem, 1979).

Columns and labels:
[1] = Octanol-phosphate buffer partition coefficient, log P of the compound at pH 11.5; format: physicochemical
Method in brief: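 Compound partitioned between 0.05 M phosphate buffer (pH 11.5) and octanol, each pre-saturated with the other. Gentle shaking for 90 min at 25 ± 5 °C. Phase ratio and sample amount set so the buffer-layer absorbance fell between 0.2 and 0.9 (1-cm cell, buffer blank). Free-base P was corrected for degree of ionization using pKa.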

Streptococcus mutans [2] = test: Antimicrobial activity against Streptococcus mutans 6715 after 24 hrs by spectrophotometry; format: functional
Method in brief: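 Inoculated with a 24-h S. mutans 6715 culture and incubated anaerobically at 37 °C. Growth read spectrophotometrically. Dilution series run in sets of five tubes. MIC is the lowest drug level with readings above 60% T at 24 h. Repeat determinations agreed.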

Streptococcus mutans [3] = test: Antimicrobial activity against Streptococcus mutans 6715 after 48 hrs by spectrophotometry; format: functional
Method in brief: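 Trypticase soy broth with sucrose and the salt of the test agent dosed from ethanol, inoculated with a 24-h S. mutans 6715 culture. Incubated anaerobically at 37 °C. Growth measured spectrophotometrically at 48 h. Each dilution tested in sets of five tubes.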

[4] = Dissociation constant, pKa of the compound in 3:1 water:ethanol at 1 x 10 '-3 M; format: physicochemical
Method in brief: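 pKa measured in duplicate by potentiometric titration in 3:1 water–ethanol at 10⁻³. pH recorded after each titrant addition, and pKa calculated by the Albert–Serjeant method.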

Row | Structure (SMILES) | logD [1] | log(1/MIC) (Streptococcus mutans [2]) | log(1/MIC) (Streptococcus mutans [3]) | pKa at 1000 µM [4]
1 | CCCCCC/N=C(N)/N=C(\N)Nc1ccc(Cl)cc1 | 3.13 | 5 | 5 | 
2 | CNC(=N)NC(=N)Nc1ccc(Cl)cc1 | 1.58 | 3 | 3 | 10.6
3 | CCNC(=N)NC(=N)Nc1ccc(Cl)cc1 | 2.14 | 3.04 | 3 | 10.8
4 | CCCNC(=N)NC(=N)Nc1ccc(Cl)cc1 | 2.63 | 3.04 | 3 | 10.8
5 | CCCCNC(=N)NC(=N)Nc1ccc(Cl)cc1 | 3.13 | 4 | 4 | 10.8
6 | CCCCC(CC)CNC(=N)NC(=N)Nc1ccc(Cl)cc1 (stereo not drawn) | 4.93 | 5.4 | 5.4 | 
7 | CCCCCCCCNC(=N)NC(=N)Nc1ccc(Cl)cc1 | 5.13 | 5.22 | 5.22 | 
8 | CCCCCCCCCCNC(=N)NC(=N)Nc1ccc(Cl)cc1 | 6.13 | 5.1 | 5 | 
9 | CCCCCCCCCCCCNC(=N)NC(=N)Nc1ccc(Cl)cc1 | 7.13 | 5 | 4.7 | 
10 | CCCCCCCCNC(=N)NC(=N)Nc1ccc(C)cc1 | 4.93 | 5.4 | 5.3 | 
11 | CCCCC(CC)CNC(=N)NC(=N)Nc1ccc(C)cc1 (stereo not drawn) | 4.73 | 5.22 | 5.22 | 
12 | CCCCCCCCNC(=N)NC(=N)Nc1ccccc1 | 4.43 | 5.22 | 5.04 | 
13 | CCCCCCCCCCNC(=N)NC(=N)Nc1ccccc1 | 5.43 | 5.3 | 5.15 | 
14 | CCCCCCNC(=N)NC(=N)Nc1cccc(C(F)(F)F)c1 | 4.31 | 5 | 4.96 | 
15 | CCCCCCCCNC(=N)NC(=N)Nc1cccc(C(F)(F)F)c1 | 5.31 | 5.3 | 5.3 | 
16 | CCCCCCCCNC(=N)NC(=N)Nc1ccc(OC)cc1 | 4.41 | 5.22 | 5 | 
17 | CCOC(=N)NC(=N)Nc1ccc(Cl)cc1 | 2.32 | 3.7 | 3.7 | 9.36
18 | CC(C)OC(=N)NC(=N)Nc1ccc(Cl)cc1 | 2.64 | 3.3 | 3.3 | 9.35
19 | CCCCOC(=N)NC(=N)Nc1ccc(Cl)cc1 | 3.32 | 4.15 | 4 | 

Row | Structure (SMILES) | logD [1] | log(1/MIC) (Streptococcus mutans [2]) | log(1/MIC) (Streptococcus mutans [3]) | pKa at 1000 µM [4]
20 | CCCCCCOC(=N)NC(=N)Nc1ccc(Cl)cc1 | 4.32 | 5.1 | 5 | 
21 | CCCCCCCCOC(=N)NC(=N)Nc1ccc(Cl)cc1 | 5.32 | 5.52 | 5.3 | 
22 | CCCCCCCCCCOC(=N)NC(=N)Nc1ccc(Cl)cc1 | 6.32 | 5.05 | 5.05 | 
23 | N=C(NCCCCCCNC(=N)NC(=N)Nc1cccc(C(F)(F)F)c1)NC(=N)Nc1cccc(C(F)(F)F)c1 | 5.12 | 5.52 | 5.22 | 
24 | N=C(NCCCCCCNC(=N)NC(=N)NC1CCCCC1)NC(=N)NC1CCCCC1 | 4.46 | 5.4 | 5.4 | 
25 | N=C(NCCCCCCNC(=N)NC(=N)NC12CC3CC(CC(C3)C1)C2)NC(=N)NC12CC3CC(CC(C3)C1)C2 | 6.04 | 5 | 5 | 
26 | CSc1ccc(NC(=N)NC(=N)NCCCCCCNC(=N)NC(=N)Nc2ccc(SC)cc2)cc1 | 4.58 | 5.4 | 5.4 | 
27 | CCSc1ccc(NC(=N)NC(=N)NCCCCCCNC(=N)NC(=N)Nc2ccc(SCC)cc2)cc1 | 5.58 | 5.7 | 5.7 | 
28 | CCCCSc1ccc(NC(=N)NC(=N)NCCCCCCNC(=N)NC(=N)Nc2ccc(SCCCC)cc2)cc1 | 7.58 | 5.7 | 5.52 | 
29 | CCCCCSc1ccc(NC(=N)NC(=N)NCCCCCCNC(=N)NC(=N)Nc2ccc(SCCCCC)cc2)cc1 | 8.58 | 5.52 | 5.3 | 
30 | CCCS(=O)(=O)c1ccc(NC(=N)NC(=N)NCCCCCCNC(=N)NC(=N)Nc2ccc(S(=O)(=O)CCC)cc2)cc1 | 2.1 | 3.7 | 3.7 | 
31 | CCCCS(=O)(=O)c1ccc(NC(=N)NC(=N)NCCCCCCNC(=N)NC(=N)Nc2ccc(S(=O)(=O)CCCC)cc2)cc1 | 3.1 | 4.7 | 4.52 | 
32 | CCCCCS(=O)(=O)c1ccc(NC(=N)NC(=N)NCCCCCCNC(=N)NC(=N)Nc2ccc(S(=O)(=O)CCCCC)cc2)cc1 | 4.1 | 5.52 | 5.4 | 
33 | CCCCCCS(=O)(=O)c1ccc(NC(=N)NC(=N)NCCCCCCNC(=N)NC(=N)Nc2ccc(S(=O)(=O)CCCCCC)cc2)cc1 | 5.1 | 5.4 | 5.4 | 
34 | CCCSc1ccc(NC(=N)NC(=N)NCCCCCCNC(=N)NC(=N)Nc2ccc(SCCC)cc2)cc1 | 6.58 | 5.3 | 5.22 | 
35 | CCCCC(CC)CNC(=N)NC(=N)NCCCCCCNC(=N)NC(=N)NCC(CC)CCCC (stereo not drawn) [ALEXIDINE] | 7.04 | 5.15 | 5.1 | 
36 | N=C(NCCCCCCNC(=N)NC(=N)Nc1ccc(Cl)cc1)NC(=N)Nc1ccc(Cl)cc1 [CHLORHEXIDINE] | 4.78 | 5.3 | 5.22 | 10.8
37 | CC(C)NC(=N)NC(=N)Nc1ccc(Cl)cc1 [PROGUANIL] | 2.43 | 3.04 | 3 | 
